# ChEMBL document CHEMBL1128216, “Rational design and synthesis of small molecule, non-oligosaccharide selectin inhibitors: (alpha-D-mannopyranosyloxy)biphenyl-substituted carboxylic acids” (J Med Chem, 1995)
# pIC50: −log10 of the molar value.
# What was measured:
# [1] = target: T1, P-selectin (Homo sapiens) (UniProt P16109); assay: In vitro inhibitory activity against sialyl Lewis X expressing HL60 cell binding Selectin P at 4 mM concentration; format: cell-based; conditions: HL-60
# T1 sequence (whole entry): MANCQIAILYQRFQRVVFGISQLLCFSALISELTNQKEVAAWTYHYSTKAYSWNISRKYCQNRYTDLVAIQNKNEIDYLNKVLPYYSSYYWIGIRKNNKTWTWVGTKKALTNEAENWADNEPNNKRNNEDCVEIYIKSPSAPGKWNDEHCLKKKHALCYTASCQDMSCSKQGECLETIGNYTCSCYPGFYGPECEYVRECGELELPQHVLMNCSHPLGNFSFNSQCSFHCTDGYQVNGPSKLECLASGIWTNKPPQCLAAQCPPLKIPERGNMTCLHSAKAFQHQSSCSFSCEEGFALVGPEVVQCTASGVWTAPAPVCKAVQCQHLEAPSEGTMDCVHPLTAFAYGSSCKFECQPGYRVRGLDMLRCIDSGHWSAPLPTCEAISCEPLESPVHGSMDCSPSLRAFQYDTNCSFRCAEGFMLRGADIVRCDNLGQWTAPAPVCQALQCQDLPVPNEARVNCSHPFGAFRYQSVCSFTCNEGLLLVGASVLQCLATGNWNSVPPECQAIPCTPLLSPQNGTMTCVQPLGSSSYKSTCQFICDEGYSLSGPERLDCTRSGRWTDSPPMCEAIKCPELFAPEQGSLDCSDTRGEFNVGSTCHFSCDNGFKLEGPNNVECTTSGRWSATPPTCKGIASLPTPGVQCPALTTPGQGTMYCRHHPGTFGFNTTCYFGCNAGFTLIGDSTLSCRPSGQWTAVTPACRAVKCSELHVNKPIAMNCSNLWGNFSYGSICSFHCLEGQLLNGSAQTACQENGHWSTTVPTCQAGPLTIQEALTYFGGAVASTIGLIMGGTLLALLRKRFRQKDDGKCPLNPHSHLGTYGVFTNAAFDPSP
# [2] = target: T2, L-selectin (Mus musculus) (UniProt P18337); assay: In vitro inhibitory activity against sialyl Lewis X expressing HL60 cell binding Selectin L at 1 mM concentration; format: cell-based; conditions: HL-60
# T2 sequence (whole entry): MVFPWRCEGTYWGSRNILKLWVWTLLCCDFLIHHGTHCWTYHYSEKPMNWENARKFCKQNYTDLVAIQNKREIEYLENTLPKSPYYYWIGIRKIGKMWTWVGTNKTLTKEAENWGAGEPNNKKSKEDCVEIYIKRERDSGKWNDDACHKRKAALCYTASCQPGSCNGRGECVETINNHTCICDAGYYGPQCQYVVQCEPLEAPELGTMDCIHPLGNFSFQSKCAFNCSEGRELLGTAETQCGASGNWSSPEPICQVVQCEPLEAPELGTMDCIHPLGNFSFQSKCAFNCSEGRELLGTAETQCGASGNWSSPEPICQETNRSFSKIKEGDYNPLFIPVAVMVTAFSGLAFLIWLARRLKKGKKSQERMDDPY
# [3] = target: T3, E-selectin (Homo sapiens, UniProt P16581); assay: In vitro inhibition of HL60 (human leukemia) cell binding to human recombinant e-selectin.; format: cell-based, HL-60
# T3 sequence (P16581 whole entry): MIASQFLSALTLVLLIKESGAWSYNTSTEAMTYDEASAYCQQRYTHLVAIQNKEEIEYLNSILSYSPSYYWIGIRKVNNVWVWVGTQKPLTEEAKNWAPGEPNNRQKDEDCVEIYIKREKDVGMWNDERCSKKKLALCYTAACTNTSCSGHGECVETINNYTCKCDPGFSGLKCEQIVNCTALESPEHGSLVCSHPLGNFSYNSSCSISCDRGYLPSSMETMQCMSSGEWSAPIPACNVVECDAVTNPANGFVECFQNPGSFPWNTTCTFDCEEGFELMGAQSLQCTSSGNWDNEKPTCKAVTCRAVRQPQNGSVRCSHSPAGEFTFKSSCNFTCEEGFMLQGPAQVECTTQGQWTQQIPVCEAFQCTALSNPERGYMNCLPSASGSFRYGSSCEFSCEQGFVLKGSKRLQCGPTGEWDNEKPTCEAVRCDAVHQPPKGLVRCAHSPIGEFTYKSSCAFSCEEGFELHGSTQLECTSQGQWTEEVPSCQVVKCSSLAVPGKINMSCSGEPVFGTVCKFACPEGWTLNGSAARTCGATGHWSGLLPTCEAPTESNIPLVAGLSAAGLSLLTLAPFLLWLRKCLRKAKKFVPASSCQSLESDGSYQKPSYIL
# Method in brief: (§1)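 Human E-selectin (lectin, EGF and two complement repeats) fused to mouse IgG was captured on anti-mouse IgG magnetic beads overnight at 4 °C. Wells were pre-blocked with 3% BSA/PBS. Compound in PBS was mixed with calcein-labelled HL60 cells (10⁷/mL, RPMI 1640 + 10% FCS) and beads (4 × 10⁶/mL) for 10 min at room temperature. Unbound cells were removed magnetically with two PBS washes, and bound cells were lysed in 1% NP40.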
# [4] = target: T4, L-selectin (Mus musculus, UniProt P18337); assay: In vitro inhibitory activity against sialyl Lewis X expressing HL60 cell binding Selectin L; format: cell-based, HL-60
# T4 sequence (P18337 whole entry): T2 sequence (whole entry)
# [5] = target: T5, P-selectin (Homo sapiens, UniProt P16109); assay: In vitro inhibitory activity against sialyl Lewis X expressing HL60 cell binding Selectin P; format: cell-based, HL-60
# T5 sequence (P16109 whole entry): T1 sequence (whole entry)
# [6] = target: T2, L-selectin (Mus musculus); assay: In vitro inhibitory activity against sialyl Lewis X expressing HL60 cell binding to Selectin L at 6 mM concentration; format: cell-based; conditions: HL-60
# [7] = target: T6, E-selectin (Homo sapiens) (UniProt P16581); assay: In vitro inhibitory activity against sialyl Lewis X expressing HL60 cell binding to recombinant human E-selectin at 40 mM concentration; format: cell-based; conditions: HL-60; method in brief: as §1
# T6 sequence (whole entry): T3 sequence (P16581 whole entry)
# [8] = target: T2, L-selectin (Mus musculus); assay: In vitro inhibitory activity against sialyl Lewis X expressing HL60 cell binding to Selectin L at 8 mM concentration; format: cell-based; conditions: HL-60
# [9] = target: T1, P-selectin (Homo sapiens); assay: In vitro inhibitory activity against sialyl Lewis X expressing HL60 cell binding Selectin P at 20 mM concentration; format: cell-based; conditions: HL-60
# [10] = target: T6, E-selectin (Homo sapiens); assay: In vitro inhibitory activity against sialyl Lewis X expressing HL60 cell binding to recombinant human E-selectin at 20 mM concentration; format: cell-based; conditions: HL-60; method in brief: as §1
# [11] = target: T6, E-selectin (Homo sapiens); assay: In vitro inhibitory activity against sialyl Lewis X expressing HL60 cell binding to recombinant human E-selectin at 6 mM concentration; format: cell-based; conditions: HL-60; method in brief: as §1
# [12] = target: T1, P-selectin (Homo sapiens); assay: In vitro inhibitory activity against sialyl Lewis X expressing HL60 cell binding Selectin P at 23 mM concentration; format: cell-based; conditions: HL-60
# [13] = target: T6, E-selectin (Homo sapiens); assay: In vitro inhibitory activity against sialyl Lewis X expressing HL60 cell binding to recombinant human E-selectin at 1 mM concentration; format: cell-based; conditions: HL-60; method in brief: as §1
# [14] = target: T2, L-selectin (Mus musculus); assay: In vitro inhibitory activity against sialyl Lewis X expressing HL60 cell binding Selectin L at 6 mM concentration; format: cell-based; conditions: HL-60
# [15] = target: T6, E-selectin (Homo sapiens); assay: In vitro inhibitory activity against sialyl Lewis X expressing HL60 cell binding to recombinant human E-selectin at 128 mM concentration; format: cell-based; conditions: HL-60; 18 mM; in the assay text read “18 mM” for “128 mM”; method in brief: as §1
# [16] = target: T2, L-selectin (Mus musculus); assay: In vitro inhibitory activity against sialyl Lewis X expressing HL60 cell binding to Selectin L at 7 mM concentration; format: cell-based; conditions: HL-60
# [17] = target: T6, E-selectin (Homo sapiens); assay: In vitro inhibitory activity against sialyl Lewis X expressing HL60 cell binding to recombinant human E-selectin at 16.3 mM concentration; format: cell-based; conditions: HL-60; method in brief: as §1
# [18] = target: T2, L-selectin (Mus musculus); assay: In vitro inhibitory activity against sialyl Lewis X expressing HL60 cell binding to Selectin L at 5 mM concentration; format: cell-based; conditions: HL-60
# [19] = target: T2, L-selectin (Mus musculus); assay: In vitro inhibitory activity against sialyl Lewis X expressing HL60 cell binding to L-selectin at 6 mM concentration; format: cell-based; conditions: HL-60
smiles,measurement,setting,value
O=C(O)CCC(NC(=O)c1ccc(-c2ccccc2O[C@H]2O[C@H](CO)[C@@H](O)[C@@H](O)[C@@H]2O)cc1)C(=O)O (some centres not stated),inhibition,[1],35%
same,inhibition,[2],0%
same,pIC50,[3],1.49
Cc1ccc(O[C@H]2O[C@H](CO)[C@@H](O)[C@@H](O)[C@@H]2O)c(-c2cccc(OCC(=O)O)c2)c1,pIC50,[3],1.85
O=C(O)COc1cccc(-c2ccccc2O[C@H]2O[C@H](CO)[C@@H](O)[C@@H](O)[C@@H]2O)c1,pIC50,[4],1.77
same,pIC50,[3],2.31
same,pIC50,[5],2.31
CC(C(=O)O)c1cccc(-c2ccccc2O[C@H]2O[C@H](CO)[C@@H](O)[C@@H](O)[C@@H]2O)c1 (stereo in doubt; 9r) [listing 1 of 2 here],inhibition,[6],40%
same,inhibition,[7],0%
O=S(=O)(O)CCc1cccc(-c2ccccc2O[C@H]2O[C@H](CO)[C@@H](O)[C@@H](O)[C@@H]2O)c1,pIC50,[3],1.70
Cc1c(OCC(=O)O)cccc1-c1ccccc1O[C@H]1O[C@H](CO)[C@@H](O)[C@@H](O)[C@@H]1O,inhibition,[8],0%
same,inhibition,[9],0%
same,inhibition,[10],0%
O=C(O)C(=O)Nc1cccc(-c2ccccc2O[C@H]2O[C@H](CO)[C@@H](O)[C@@H](O)[C@@H]2O)c1,inhibition,[11],0%
CCOP(=O)(O)CCCc1cccc(-c2ccccc2O[C@H]2O[C@H](CO)[C@@H](O)[C@@H](O)[C@@H]2O)c1,pIC50,[3],1.46
same,pIC50,[5],1.91
N#CCc1cccc(-c2ccccc2O[C@H]2O[C@H](CO)[C@@H](O)[C@@H](O)[C@@H]2O)c1,pIC50,[4],2.82
same,inhibition,[12],40%
same,pIC50,[3],2.15
O=C(N[C@H](Cc1ccccc1)C(=O)O)c1cccc(-c2ccccc2O[C@H]2O[C@H](CO)[C@@H](O)[C@@H](O)[C@@H]2O)c1,inhibition,[13],14%
same,inhibition,[9],5%
same,inhibition,[14],0%
O=C(NC(Cc1ccccc1)C(=O)O)c1ccc(-c2ccccc2O[C@H]2O[C@H](CO)[C@@H](O)[C@@H](O)[C@@H]2O)cc1 (some centres not stated),pIC50,[3],1.94
O=C(O)CCNC(=O)c1ccc(-c2ccccc2O[C@H]2O[C@H](CO)[C@@H](O)[C@@H](O)[C@@H]2O)cc1,inhibition,[2],0%
same,pIC50,[3],1.44
O=C(O)CNC(=O)c1cccc(-c2ccccc2O[C@H]2O[C@H](CO)[C@@H](O)[C@@H](O)[C@@H]2O)c1,inhibition,[12],25%
same,inhibition,[14],0%
same,inhibition,[15],0%
Cc1cc(-c2ccccc2O[C@H]2O[C@H](CO)[C@@H](O)[C@@H](O)[C@@H]2O)cc(C)c1OCC(=O)O,inhibition,[16],0%
same,pIC50,[3],2.10
same,pIC50,[5],2.16
O=C(O)CC(NC(=O)c1ccc(-c2ccccc2O[C@H]2O[C@H](CO)[C@@H](O)[C@@H](O)[C@@H]2O)cc1)C(=O)O (some centres not stated),pIC50,[4],2.30
same,inhibition,[17],0%
same,pIC50,[5],2.70
O=C(N[C@@H](Cc1ccccc1)C(=O)O)c1ccc(-c2ccccc2O[C@H]2O[C@H](CO)[C@@H](O)[C@@H](O)[C@@H]2O)cc1,inhibition,[9],0%
same,pIC50,[3],2.42
same,inhibition,[18],0%
O=C(O)COc1ccc(-c2ccccc2O[C@H]2O[C@H](CO)[C@@H](O)[C@@H](O)[C@@H]2O)cc1,pIC50,[3],2.21
same,inhibition,[19],20%
same,pIC50,[5],1.70
CC(=O)N[C@H]1[C@H]([C@H](O)[C@H](O)CO)O[C@@](O[C@H]2[C@@H](O)[C@@H](CO)O[C@@H](O[C@@H]([C@H](O[C@@H]3O[C@@H](C)[C@@H](O)[C@@H](O)[C@@H]3O)[C@H](C=O)NC(C)=O)[C@H](O)CO)[C@@H]2O)(C(=O)O)C[C@@H]1O [SIALYL LEWIS X],pIC50,[4],2.70
same,pIC50,[3],2.52
same,pIC50,[5],2.70
OC[C@H]1O[C@H](Oc2ccccc2-c2cccc(Cc3nnn[nH]3)c2)[C@@H](O)[C@H](O)[C@@H]1O,inhibition,[7],17%
O=C(O)Cc1ccc(-c2ccccc2O[C@H]2O[C@H](CO)[C@@H](O)[C@@H](O)[C@@H]2O)cc1,inhibition,[6],0%
same,inhibition,[9],0%
same,pIC50,[3],2.59
O=C(O)CNC(=O)c1ccc(-c2ccccc2O[C@H]2O[C@H](CO)[C@@H](O)[C@@H](O)[C@@H]2O)cc1,inhibition,[6],0%
same,inhibition,[9],0%
same,pIC50,[3],2.34
CC(C(=O)O)c1cccc(-c2ccccc2O[C@H]2O[C@H](CO)[C@@H](O)[C@@H](O)[C@@H]2O)c1 (stereo in doubt; 9s),pIC50,[3],1.70
O=C(O)Cc1cccc(-c2ccccc2O[C@H]2O[C@H](CO)[C@@H](O)[C@@H](O)[C@@H]2O)c1,pIC50,[4],3.00
same,pIC50,[3],2.70
same,pIC50,[5],2.59
O=C(O)CC[C@H](NC(=O)c1cccc(-c2ccccc2O[C@H]2O[C@H](CO)[C@@H](O)[C@@H](O)[C@@H]2O)c1)C(=O)O,pIC50,[3],1.80
same,inhibition,[18],15%
CC(C(=O)O)c1cccc(-c2ccccc2O[C@H]2O[C@H](CO)[C@@H](O)[C@@H](O)[C@@H]2O)c1 (stereo in doubt; 9r) [listing 2 of 2 here],pIC50,[5],1.70
Cc1ccc(OCC(=O)O)cc1-c1ccccc1O[C@H]1O[C@H](CO)[C@@H](O)[C@@H](O)[C@@H]1O,pIC50,[3],1.69
same,pIC50,[5],1.92
O=C(O)c1ccc(-c2ccccc2O[C@H]2O[C@H](CO)[C@@H](O)[C@@H](O)[C@@H]2O)cc1,inhibition,[9],0%
same,inhibition,[16],0%
same,pIC50,[3],1.84
